Consider seven molecules from ChEMBL document CHEMBL3046492, “Synthesis, insecticidal, and acaricidal activities of novel 2-aryl-pyrrole derivatives containing ester groups” (2008).

The structures appear in SMILES notation. Values after ≈ are worked out from the molar mass of the structure shown.

Common to all, as to type: functional
For experiment [1], the system named is Mythimna separata. Kind of experiment: Insecticidal activity against fourth-instar larval stage of Mythimna separata (Oriental armyworm) in compound pretreated corn leaves assessed as mortality at 10 mg/kg at 25 +/-1 degC measured after 2 days.
Experiment [2] concerns Tetranychus cinnabarinus. Kind of experiment: Acaricidal activity against adult Tetranychus cinnabarinus (carmine spider mite) in sieva bean plants assessed as mortality at 50 mg/kg treated for 3 secs measured after 2 days. The conditions noted are these: 48 h.
Experiment [3] relates to Mythimna separata. In words: Insecticidal activity against fourth-instar larval stage of Mythimna separata (Oriental armyworm) in compound pretreated corn leaves assessed as mortality at 20 mg/kg at 25 +/-1 degC measured after 2 days.
Experiment [4] relates to Tetranychus cinnabarinus. In words: Acaricidal activity against adult Tetranychus cinnabarinus (carmine spider mite) in sieva bean plants assessed as mortality at 100 mg/kg treated for 3 secs measured after 2 days. The conditions noted are these: 48 h.
Experiment [5] concerns Culex pipiens pallens. Kind of experiment: Insecticidal activity against fourth-instar larval stage of Culex pipiens pallens (mosquito) assessed as mortality at 0.10 mg/kg at 25 +/-1 degC after 2 days. The conditions noted are these: 48 h. The method, boiled down: (§1)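 Test solutions were prepared by adding 1 mL of each concentrated dilution to 99 mL water. Bioassays were run at 25 ± 1 °C on laboratory-reared insects.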

In experiment [6] the test system is Tetranychus cinnabarinus. Kind of experiment: Acaricidal activity against adult Tetranychus cinnabarinus (carmine spider mite) in sieva bean plants assessed as mortality at 200 mg/kg treated for 3 secs measured after 2 days. The settings on record: 48 h.
Experiment [7] deals with Culex pipiens pallens. Kind of experiment: Insecticidal activity against fourth-instar larval stage of Culex pipiens pallens (mosquito) assessed as mortality at 0.25 mg/kg at 25 +/-1 degC after 2 days. The conditions noted are these: 48 h. The method, boiled down:
as §1

For experiment [8], the system named is Mythimna separata. Kind of experiment: Insecticidal activity against fourth-instar larval stage of Mythimna separata (Oriental armyworm) in compound pretreated corn leaves assessed as mortality at 5 mg/kg at 25 +/-1 degC measured after 2 days.
In experiment [9] the test system is Culex pipiens pallens. Kind of experiment: Insecticidal activity against fourth-instar larval stage of Culex pipiens pallens (mosquito) assessed as mortality at 0.50 mg/kg at 25 +/-1 degC after 2 days. The conditions noted are these: 48 h. The procedure, abridged: as §1
In experiment [10] the test system is Nephotettix cincticeps. In words: Insecticidal activity against third instar larval stage of Nephotettix cincticeps (green rice leafhopper) in rice seedlings assessed as mortality treated for 15 secs before larval infestation measured after 48 hr by seedling-dipping method.
For experiment [11], the system named is Nephotettix cincticeps. In words: Toxic ratio, ratio of Chlorfenapyr LC50 to compound LC50 for third-instar larval stage of Nephotettix cincticeps (green rice leafhopper) measured after 48 hr by seedling-dipping method.
The test system of experiment [12] is Aphis fabae. In words: Insecticidal activity against apterous adult stage of Aphis fabae (black bean aphids) in soybean tender shoots assessed as mortality treated for 5 secs measured after 48 hr. The method, boiled down: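 This was a slightly modified FAO dip test. Soybean tender shoots carrying 40-60 healthy apterous adult aphids were dipped in diluted compound for 5 s. Excess fluid was removed, and shoots were kept in a conditioned room. Mortality was scored at 48 h, with testing at 25 ± 1 °C.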

In experiment [13] the test system is Aphis fabae. Kind of experiment: Toxic ratio, ratio of Chlorfenapyr LC50 to compound LC50 for apterous adult stage of Aphis fabae (black bean aphids) measured after 48 hr.
Experiment [14] relates to Plutella xylostella. Kind of experiment: Toxic ratio, ratio of Chlorfenapyr LC50 to compound LC50 for second-instar larval stage of Plutella xylostella (diamondback moth) by leaf disk assay.
Experiment [15] concerns Plutella xylostella. In words: Insecticidal activity against second-instar larval stage of Plutella xylostella (diamondback moth) in fresh cabbage leaves assessed as mortality treated for 15 secs before larval infestation by leaf disk assay. The settings on record: foliar.
Experiment [16] concerns Tetranychus cinnabarinus. Kind of experiment: Acaricidal activity against adult two spot Tetranychus cinnabarinus (carmine spider mite) assessed as mortality at 25 +/-2 degC treated for 10 secs measured after 24 hr by slide immersion method. The method, boiled down:
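Thirty adult female mites were fixed dorsally on double-sided tape on a slide with a small brush. Slides were immersed and shaken for 10 s in diluted test solution, and excess liquid was removed. Slides were then held at 25 ± 2 °C in a Petri dish with moist filter paper. Dead mites were counted at 24 h. There were 3 replicates of 30 mites each, with chlorfenapyr as standard. LC50 was obtained by Finney probit analysis.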

Experiment [17] relates to Tetranychus cinnabarinus. Kind of experiment: Toxic ratio, ratio of Chlorfenapyr LC50 to compound LC50 for adult two spot Tetranychus cinnabarinus (carmine spider mite) measured after 24 hr by slide immersion method.

Broadly, the mortality is the share of the test organisms that died. As to `N#Cc1c(Br)c(C(F)(F)F)n(COC=O)c1-c1ccc(Cl)cc1`, the mortality at 10 mg/kg in the experiment on Mythimna separata [1] was determined as 100%. In addition, the mortality at 50 mg/kg with Tetranychus cinnabarinus [2] was 82%. Moreover, the mortality at 20 mg/kg in the experiment on Mythimna separata [3] is 100%. Further, the mortality at 100 mg/kg in the experiment with Tetranychus cinnabarinus [4] worked out at 89%. Also, in the experiment with Culex pipiens pallens [5], the mortality at 0.1 mg/kg is 50%. Moreover, in the experiment on Tetranychus cinnabarinus [6], the mortality at 200 mg/kg stood at 100%. In addition, in the experiment with Culex pipiens pallens [7], the mortality at 0.25 mg/kg was 100%. In addition, the mortality at 5 mg/kg in the experiment with Mythimna separata [8] came to 0%. In the experiment with Culex pipiens pallens [9], the mortality at 0.5 mg/kg is 100%.

For the molecule `CCC(=O)OCn1c(-c2ccc(Cl)cc2)c(C#N)c(Br)c1C(F)(F)F`, in the experiment on Mythimna separata [1], the mortality at 10 mg/kg came out at 90%. Further, the mortality at 50 mg/kg with Tetranychus cinnabarinus [2] was found to be 88%. Also, the mortality at 20 mg/kg with Mythimna separata [3] worked out at 100%. Besides, in the experiment on Tetranychus cinnabarinus [4], the mortality at 100 mg/kg turned out to be 92%. For the same molecule, the mortality at 0.1 mg/kg with Culex pipiens pallens [5] is 100%. For the same molecule, the mortality at 200 mg/kg in the experiment on Tetranychus cinnabarinus [6] is 100%. Moreover, in the experiment with Culex pipiens pallens [7], the mortality at 0.25 mg/kg was found to be 100%. Moreover, the mortality at 5 mg/kg in the experiment on Mythimna separata [8] was 0%. Moreover, in the experiment on Culex pipiens pallens [9], the mortality at 0.5 mg/kg was determined as 100%.

As to `CCCC(=O)OCn1c(-c2ccc(Cl)cc2)c(C#N)c(Br)c1C(F)(F)F`, in the experiment on Mythimna separata [1], the mortality at 10 mg/kg amounted to 100%. The mortality at 50 mg/kg in the experiment with Tetranychus cinnabarinus [2] is 100%. Besides, the mortality at 20 mg/kg with Mythimna separata [3] is 100%. In addition, the mortality at 100 mg/kg in the experiment with Tetranychus cinnabarinus [4] was found to be 100%. The mortality at 0.1 mg/kg with Culex pipiens pallens [5] came out at 100%. Also, the mortality at 200 mg/kg in the experiment with Tetranychus cinnabarinus [6] stood at 100%. For the same molecule, the mortality at 0.25 mg/kg in the experiment with Culex pipiens pallens [7] was determined as 100%. In addition, the mortality at 5 mg/kg with Mythimna separata [8] was determined as 0%. The mortality at 0.5 mg/kg in the experiment on Culex pipiens pallens [9] is 100%.

For `CCCCC(=O)OCn1c(-c2ccc(Cl)cc2)c(C#N)c(Br)c1C(F)(F)F`, the mortality at 10 mg/kg in the experiment with Mythimna separata [1] was found to be 100%. For the same molecule, the mortality at 50 mg/kg in the experiment with Tetranychus cinnabarinus [2] worked out at 100%. The mortality at 20 mg/kg in the experiment on Mythimna separata [3] amounted to 100%. The mortality at 100 mg/kg with Tetranychus cinnabarinus [4] is 100%. Also, in the experiment on Culex pipiens pallens [5], the mortality at 0.1 mg/kg is 100%. Moreover, in the experiment with Tetranychus cinnabarinus [6], the mortality at 200 mg/kg is 100%. Besides, the mortality at 0.25 mg/kg in the experiment with Culex pipiens pallens [7] was 100%. The mortality at 5 mg/kg with Mythimna separata [8] stood at 0%. Also, in the experiment with Culex pipiens pallens [9], the mortality at 0.5 mg/kg turned out to be 100%.

By LC50 is commonly meant the concentration that kills 50% of the test population. On to `CC(C)CC(=O)OCn1c(-c2ccc(Cl)cc2)c(C#N)c(Br)c1C(F)(F)F`, for which the mortality at 10 mg/kg in the experiment with Mythimna separata [1] worked out at 100%. For the same molecule, in the experiment with Tetranychus cinnabarinus [2], the mortality at 50 mg/kg was 100%. Also, in the experiment on Mythimna separata [3], the mortality at 20 mg/kg was found to be 100%. Also, the mortality at 100 mg/kg in the experiment with Tetranychus cinnabarinus [4] was determined as 100%. In addition, the mortality at 0.1 mg/kg with Culex pipiens pallens [5] came out at 100%. Also, the LC50 with Nephotettix cincticeps [10] came out at 34.1 µg/mL (≈ 73.6 µM); with Aphis fabae [12], 17.8 µg/mL (≈ 38.5 µM); in the experiment with Plutella xylostella [15] it was 1.88 µg/mL (≈ 4.05 µM); in the experiment on Tetranychus cinnabarinus [16] it was 0.43 µg/mL (≈ 0.927 µM). In addition, the RatioLC50 was found to be 0.79 with Nephotettix cincticeps [11], 0.69 with Aphis fabae [13], 0.97 with Plutella xylostella [14] and 2.65 with Tetranychus cinnabarinus [17]. The mortality at 200 mg/kg in the experiment with Tetranychus cinnabarinus [6] is 100%. In the experiment on Culex pipiens pallens [7], the mortality at 0.25 mg/kg amounted to 100%. For the same molecule, in the experiment on Mythimna separata [8], the mortality at 5 mg/kg was 0%. Also, the mortality at 0.5 mg/kg with Culex pipiens pallens [9] is 100%.

As for `N#Cc1c(Br)c(C(F)(F)F)n(COC(=O)c2ccccc2)c1-c1ccc(Cl)cc1`, the mortality at 10 mg/kg in the experiment with Mythimna separata [1] stood at 60%. Also, in the experiment with Tetranychus cinnabarinus [2], the mortality at 50 mg/kg was determined as 100%. Besides, in the experiment on Mythimna separata [3], the mortality at 20 mg/kg stood at 100%. For the same molecule, the mortality at 100 mg/kg in the experiment with Tetranychus cinnabarinus [4] is 100%. In addition, the mortality at 0.1 mg/kg with Culex pipiens pallens [5] was found to be 10%. For the same molecule, the mortality at 200 mg/kg in the experiment with Tetranychus cinnabarinus [6] was determined as 100%. The mortality at 0.25 mg/kg in the experiment with Culex pipiens pallens [7] turned out to be 20%. In addition, the mortality at 5 mg/kg in the experiment with Mythimna separata [8] is 0%. For the same molecule, the mortality at 0.5 mg/kg with Culex pipiens pallens [9] worked out at 100%.

Take `CCOCn1c(-c2ccc(Cl)cc2)c(C#N)c(Br)c1C(F)(F)F` [CHLORFENAPYR]: the mortality at 10 mg/kg in the experiment with Mythimna separata [1] came out at 100%. Besides, the mortality at 50 mg/kg in the experiment with Tetranychus cinnabarinus [2] was 93%. Besides, in the experiment on Mythimna separata [3], the mortality at 20 mg/kg stood at 100%. In the experiment on Tetranychus cinnabarinus [4], the mortality at 100 mg/kg was 97%. For the same molecule, the mortality at 0.1 mg/kg in the experiment on Culex pipiens pallens [5] came to 100%. For the same molecule, the 50% lethal concentration (LC50) in the experiment on Nephotettix cincticeps [10] was determined as 26.8 µg/mL (≈ 65.8 µM); in the experiment with Aphis fabae [12], 12.2 µg/mL (≈ 30 µM); in the experiment on Plutella xylostella [15] it was 1.82 µg/mL (≈ 4.46 µM); in the experiment with Tetranychus cinnabarinus [16], 1.14 µg/mL (≈ 2.8 µM). The RatioLC50 with Nephotettix cincticeps [11], in the experiment on Aphis fabae [13], in the experiment with Plutella xylostella [14] and with Tetranychus cinnabarinus [17] was 1 in each case. Moreover, the mortality at 200 mg/kg in the experiment on Tetranychus cinnabarinus [6] stood at 100%. In the experiment on Culex pipiens pallens [7], the mortality at 0.25 mg/kg came out at 100%. In the experiment on Mythimna separata [8], the mortality at 5 mg/kg was 0%. In the experiment on Culex pipiens pallens [9], the mortality at 0.5 mg/kg was 100%.
